Assay results reported in ChEMBL document CHEMBL4028861, “Selective Nonsteroidal Glucocorticoid Receptor Modulators for the Inhaled Treatment of Pulmonary Diseases” (J Med Chem, 2017).
Values after ≈ are worked out from the molar mass of the structure shown.

Key:
[1] = Intrinsic clearance in human hepatocytes assessed per million cells; type: ADME, cell-based, Hepatocyte; conditions: read-out: CLH
[2] = Lipophilicity, log D of the compound by chromatography; type: physicochemical
[3] = Solubility of the compound in phosphate buffer at pH 7.4 using liquid sample at 20 degreeC; type: physicochemical
Procedure, shortened: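 Solubility measured in 0.1 M phosphate buffer at pH 7.4 and 20 °C, starting from a 10 mM DMSO stock solution.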

[4] = Solubility of the compound in phosphate buffer at pH 7.4 using solid sample at 23 degreeC; type: physicochemical
Procedure, shortened: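 Solubility measured in 0.1 M phosphate buffer at pH 7.4 and 23 °C, starting from crystalline solid.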

[5] = Intrinsic clearance in Wistar Han rat hepatocytes assessed per 10^6 cells; type: ADME, cell-based, Hepatocyte; conditions: read-out: CLH
[6] = Volume of distribution at steady state in Wistar Han rat at 1 umol/kg, iv administered as bolus dose by LC-MS/MS analysis; type: ADME, organism-based; conditions: in vivo, read-out: Vdss
[7] = Terminal half life in Wistar Han rat 1 umol/kg, iv administered as bolus dose by LC-MS/MS analysis; type: ADME, organism-based; conditions: in vivo, read-out: beta t1/2 (converted)
[8] = Oral bioavailability in Wistar Han rat administered via gavage by LC-MS/MS analysis; type: ADME, organism-based; conditions: in vivo
[9] = Thermodynamic solubility of the compound in human intestinal fluid; type: physicochemical; conditions: read-out: Therm_solubility
Lung [10] = test: Drug uptake in Wistar Han rat lung at 0.1 umol/kg, administered as dry powder inhalation after 4 hrs by LC-MS/MS analysis; type: ADME; conditions: in vivo, inhaled_or_intranasal
Lung [11] = test: Drug uptake in Wistar Han rat lung at 0.1 umol/kg, administered as dry powder inhalation after 24 hrs by LC-MS/MS analysis; type: ADME, tissue-based; conditions: in vivo, inhaled_or_intranasal
[12] = AUC (0 to infinity) in Wistar Han rat lung at 0.1 umol/kg, administered as dry powder inhalation by LC-MS/MS analysis; type: ADME; parameters: dose 0.1 umol/kg, route respiratory (INHALATION), time infinity; conditions: inhaled or intranasal
[13] = Apparent terminal half life in Wistar Han rat lung at 0.1 umol/kg, administered as dry powder inhalation by LC-MS/MS analysis; type: ADME; conditions: inhaled or intranasal, read-out: betat1/2(app) (converted)
[14] = Mean residence time in Wistar Han rat lung at 0.1 umol/kg, administered as dry powder inhalation by LC-MS/MS analysis; type: ADME, tissue-based; conditions: inhaled or intranasal
[15] = Cmax in Wistar Han rat plasma at 0.1 umol/kg, administered as dry powder inhalation by LC-MS/MS analysis; type: ADME; parameters: dose 0.1 umol/kg, route respiratory (INHALATION); conditions: inhaled or intranasal
Rattus norvegicus = test: Toxicity in inhaled CRL:CD Sprague Dawley rat model of sephadex induced lung edema assessed as induction of thymic involution administered once per day for 3 days; conditions: in vivo, inhaled_or_intranasal, 72 h
Procedure, shortened: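 Thymic involution scored in the same Sephadex-challenged rats dosed by inhalation, as a sensitive marker of systemic GR agonism.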

[16] = Clearance in Wistar Han rat at 1 umol/kg, iv administered as bolus dose by LC-MS/MS analysis; type: ADME, organism-based; conditions: in vivo

SMILES | hepatocyte CLint [1] | chromatographic logD [2] | solubility [3] | solubility thermodynamic [4] | also measured
C[C@H](NC(=O)C(C)(F)F)[C@H](Oc1ccc2c(cnn2-c2cccc(C(=O)N[C@@H]3CCS(=O)(=O)C3)c2)c1)c1ccc2c(c1)OCCO2 | 22 µL/min/1e6 cells | 3.6 | < 0.01 µM | < 0.1 µM | hepatocyte CLint [5]: 31 µL/min/1e6 cells; Vd [6]: 2.8 L/kg; half-life [7]: 0.3 h; bioavailability [8]: < 0.1%; solubility thermodynamic [9]: 0.3 µM (≈ 0.196 µg/mL); Drug uptake (Lung [10]): 93 %ID; Drug uptake (Lung [11]): 91 %ID; AUC(0-inf) [12]: 5200 µM·h; half-life [13]: 179 h; MRT [14]: 210 h; Cmax [15]: 4.9 nM; ED25 (Rattus norvegicus): > 0.13 mg/kg
C[C@H](NC(=O)C(C)(F)F)[C@H](Oc1ccc2c(cnn2-c2ccc(F)cc2)c1)c1ccc2c(c1)OCOC2 | 15 µL/min/1e6 cells | 5.4 |  |  | 
C[C@H](NC(=O)C(C)(F)F)[C@H](Oc1ccc2c(cnn2-c2cccc(C(=O)N3CCC[C@H]3C(N)=O)c2)c1)c1ccccc1 |  | 3.3 | 85 µM (≈ 48.9 µg/mL) |  | 
C[C@H](NC(=O)C(C)(F)F)[C@H](Oc1ccc2c(cnn2-c2cccc(C(=O)N[C@@H]3CCOC3=O)c2)c1)c1ccccc1 |  | 3.9 | 2 µM (≈ 1.13 µg/mL) | 0.12 µM (≈ 0.0675 µg/mL) | 
CCCC1O[C@@H]2C[C@H]3[C@@H]4CCC5=CC(=O)C=C[C@]5(C)[C@H]4[C@@H](O)C[C@]3(C)[C@]2(C(=O)CO)O1 (stereo not given in full) [BUDESONIDE] | 20 µL/min/1e6 cells | 3.4 |  |  | 
C[C@H](NC(=O)C(F)(F)F)[C@H](Oc1ccc2c(cnn2-c2ccc(F)cc2)c1)c1ccccc1 | < 2.1 µL/min/1e6 cells | 6.1 |  |  | 
C[C@H](NC(=O)C(C)(F)F)[C@H](Oc1ccc2c(cnn2-c2cccc(C(=O)NCc3cccnc3)c2)c1)c1ccc2c(c1)OCOC2 | 21 µL/min/1e6 cells | 3.6 | < 0.1 µM | 0.02 µM (≈ 0.0126 µg/mL) | hepatocyte CLint [5]: 25 µL/min/1e6 cells; clearance [16]: 73 mL/min/kg; Vd [6]: 0.81 L/kg; half-life [7]: 0.1 h; bioavailability [8]: 0.3%; solubility thermodynamic [9]: 1.3 µM (≈ 0.816 µg/mL); Drug uptake (Lung [10]): 41 %ID; Drug uptake (Lung [11]): 8.6 %ID; AUC(0-inf) [12]: 190 µM·h; half-life [13]: 9 h; MRT [14]: 10 h; Cmax [15]: 12 nM; ED25 (Rattus norvegicus): 0.027 mg/kg
C[C@H](NC(=O)C(F)(F)F)[C@H](Oc1ccc2c(cnn2-c2ccc(F)cc2)c1)c1ccc2c(c1)OCCO2 |  | 5.7 |  |  | 
C[C@H](NC(=O)C(C)(F)F)[C@H](Oc1ccc2c(cnn2-c2cccc(C(=O)N[C@H]3CCS(=O)(=O)C3)c2)c1)c1ccc2c(c1)OCCO2 | 23 µL/min/1e6 cells | 3.6 | 0.01 µM (≈ 0.00655 µg/mL) | 0.68 µM (≈ 0.445 µg/mL) | 
C[C@H](NC(=O)C(C)(F)F)[C@H](Oc1ccc2c(cnn2-c2cccc(C(=O)N3CCC[C@@H]3C(N)=O)c2)c1)c1ccc2c(c1)OCOC2 | 9.7 µL/min/1e6 cells | 2.9 | 19 µM (≈ 12 µg/mL) |  | 
C[C@H](NC(=O)C(C)(F)F)[C@H](Oc1ccc2c(cnn2-c2cccc(C(=O)N3CCC[C@@H]3C(N)=O)c2)c1)c1ccccc1 | < 2.7 µL/min/1e6 cells | 3.3 | 36 µM (≈ 20.7 µg/mL) |  | 
C[C@H](NC(=O)C(C)(F)F)[C@H](Oc1ccc2c(cnn2-c2cccc(C(=O)N[C@@H]3CCOC3=O)c2)c1)c1ccc2c(c1)OCCO2 | 17 µL/min/1e6 cells | 3.6 | 0.16 µM (≈ 0.0993 µg/mL) | 0.22 µM (≈ 0.137 µg/mL) | 
C[C@H](NC(=O)C(F)(F)F)[C@H](Oc1ccc2c(cnn2-c2ccc(F)cc2)c1)c1cccc(OS(=O)(=O)O)c1 | < 2.7 µL/min/1e6 cells |  |  |  | 
C[C@H](NC(=O)C(C)(F)F)[C@H](Oc1ccc2c(cnn2-c2cccc(C(=O)NCc3cccnc3)c2)c1)c1ccc2c(c1)OCCO2 | 21 µL/min/1e6 cells | 3.7 | < 0.1 µM | 0.23 µM (≈ 0.144 µg/mL) | hepatocyte CLint [5]: 25 µL/min/1e6 cells; clearance [16]: 68 mL/min/kg; Vd [6]: 0.97 L/kg; half-life [7]: 0.2 h; bioavailability [8]: 0.16%; solubility thermodynamic [9]: 2.1 µM (≈ 1.32 µg/mL); Drug uptake (Lung [10]): 4.1 %ID; Drug uptake (Lung [11]): 0.18 %ID; AUC(0-inf) [12]: 26 µM·h; half-life [13]: 4.9 h; MRT [14]: 2.6 h; Cmax [15]: 21 nM; ED25 (Rattus norvegicus): 0.012 mg/kg
CCC(=O)O[C@]1(C(=O)SCF)[C@H](C)C[C@H]2[C@@H]3C[C@H](F)C4=CC(=O)C=C[C@]4(C)[C@@]3(F)[C@@H](O)C[C@@]21C [FLUTICASONE PROPIONATE] | 33 µL/min/1e6 cells | 4.9 |  |  | hepatocyte CLint [5]: 28 µL/min/1e6 cells; clearance [16]: 103 mL/min/kg; Vd [6]: 31 L/kg; half-life [7]: 3.3 h; bioavailability [8]: < 0.1%; solubility thermodynamic [9]: 0.62 µM (≈ 0.31 µg/mL); Drug uptake (Lung [10]): 43 %ID; Drug uptake (Lung [11]): 1.9 %ID; AUC(0-inf) [12]: 200 µM·h; half-life [13]: 4.5 h; MRT [14]: 6.5 h; Cmax [15]: 24 nM; ED25 (Rattus norvegicus): 0.0039 mg/kg
C[C@H](NC(=O)C(C)(F)F)[C@H](Oc1ccc2c(cnn2-c2cccc(C(=O)N[C@H]3CCOC3)c2)c1)c1ccc2c(c1)OCCO2 | 30 µL/min/1e6 cells | 3.7 | 1.3 µM (≈ 0.789 µg/mL) | 0.09 µM (≈ 0.0546 µg/mL) | 
C[C@H](NC(=O)C(C)(F)F)[C@H](Oc1ccc2c(cnn2-c2cccc(C(=O)N[C@H]3CCOC3)c2)c1)c1ccc2c(c1)OCOC2 | 26 µL/min/1e6 cells | 3.6 | 0.11 µM (≈ 0.0667 µg/mL) | 0.03 µM (≈ 0.0182 µg/mL) | 
C[C@H](NC(=O)C(C)(F)F)[C@H](Oc1ccc2c(cnn2-c2ccc(F)cc2)c1)c1ccc2c(c1)COCO2 | 20 µL/min/1e6 cells | 5.4 |  |  | 
C[C@H](NC(=O)C(C)(F)F)[C@H](Oc1ccc2c(cnn2-c2cccc(C(=O)NC3CCS(=O)(=O)C3)c2)c1)c1ccccc1 (stereo not given in full) | < 2.7 µL/min/1e6 cells | 3.8 | 1 µM (≈ 0.597 µg/mL) | 0.34 µM (≈ 0.203 µg/mL) | 
C[C@H](NC(=O)C(C)(F)F)[C@H](Oc1ccc2c(cnn2-c2cccc(C(=O)N[C@@H]3CCOC3)c2)c1)c1ccc2c(c1)OCCO2 [VELSECORAT] | 29 µL/min/1e6 cells | 3.7 | < 0.1 µM | 0.02 µM (≈ 0.0121 µg/mL) | hepatocyte CLint [5]: 34 µL/min/1e6 cells; clearance [16]: 30 mL/min/kg; Vd [6]: 0.16 L/kg; half-life [7]: 0.1 h; bioavailability [8]: < 0.1%; solubility thermodynamic [9]: 0.6 µM (≈ 0.364 µg/mL); Drug uptake (Lung [10]): 73 %ID; Drug uptake (Lung [11]): 32 %ID; AUC(0-inf) [12]: 740 µM·h; half-life [13]: 17 h; MRT [14]: 23 h; Cmax [15]: 7.4 nM; ED25 (Rattus norvegicus): 0.04 mg/kg
C[C@H](NC(=O)C(C)(F)F)[C@H](Oc1ccc2c(cnn2-c2cccc(C(=O)N3CCC[C@@H]3C(N)=O)c2)c1)c1ccc2c(c1)OCCO2 | 11 µL/min/1e6 cells | 2.9 | 47 µM (≈ 29.8 µg/mL) |  | 
C[C@H](NC(=O)C(C)(F)F)[C@H](Oc1ccc2c(cnn2-c2ccc(F)cc2)c1)c1ccc2c(c1)OCC2 | 14 µL/min/1e6 cells | 5.7 |  |  | 
C[C@H](NC(=O)C(F)(F)F)[C@H](Oc1ccc2c(cnn2-c2ccc(F)cc2)c1)c1cccc(O)c1 | 33 µL/min/1e6 cells | 5 |  |  | 
